Data set [1] addresses 3',5'-cyclic-AMP phosphodiesterase 4B (Homo sapiens, UniProt Q07343). Put plainly: Inhibition of PDE4B catalytic domain by scintillation proximity assay. The essentials: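 PDE4B catalytic activity inhibition measured by scintillation proximity assay; pIC50 reported as mean of two determinations.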
Another data set relates to Blood. Description: Inhibition of LPS-induced TNFalpha production in human whole blood. Type of data set: functional, tissue-based.
A short description of data set [2]: Oral bioavailability in rat. Type of data set: ADME, organism-based. To be noted: in vivo.
A short description of data set [3]: Aqueous solubility of the compound. Type of data set: physicochemical.
A short description of data set [4]: Oral bioavailability in cynomolgus monkey. Type of data set: ADME, organism-based, Macaca fascicularis. The following applies: in vivo. In a few lines: (§1)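 Cynomolgus monkey pharmacokinetics after oral dosing as a solution in 10% DMSO, 15% PEG400, 75% water; a second arm used suspension dosing of particle-size-reduced material in 1% methyl cellulose. Values are means of three experiments.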

Data set [5] is described as follows: Selectivity for PDE4B over PDE6.
Data set [6] in a line: Selectivity for PDE4B over PDE1.
The nature of data set [7]: Selectivity for PDE4B over PDE5.
A short description of data set [8]: Clearance in cynomolgus monkey plasma. Type of data set: ADME, organism-based, Macaca fascicularis. The essentials:
as §1

A short description of data set [9]: Selectivity for PDE4B over PDE7.
Data set [10] can be described thus: Half life in cynomolgus monkey. Type of data set: ADME, organism-based, Macaca fascicularis. The following applies: in vivo. In a few lines: as §1
Data set [11] in a line: Selectivity for PDE4B over PDE2.
Data set [12] is described as follows: Selectivity for PDE4B over PDE3.

Data on nine compounds can be found in ChEMBL document CHEMBL1153148, “Addressing species specific metabolism and solubility issues in a quinoline series of oral PDE4 inhibitors” (Bioorg Med Chem Lett, 2010).

Molecules are shown by their SMILES. Values after ≈ are worked out from the molar mass of the structure shown. Where only a bound is given, the exact number is not on record here.

Sequence of 3',5'-cyclic-AMP phosphodiesterase 4B (Q07343 whole entry, the tested form may be a part): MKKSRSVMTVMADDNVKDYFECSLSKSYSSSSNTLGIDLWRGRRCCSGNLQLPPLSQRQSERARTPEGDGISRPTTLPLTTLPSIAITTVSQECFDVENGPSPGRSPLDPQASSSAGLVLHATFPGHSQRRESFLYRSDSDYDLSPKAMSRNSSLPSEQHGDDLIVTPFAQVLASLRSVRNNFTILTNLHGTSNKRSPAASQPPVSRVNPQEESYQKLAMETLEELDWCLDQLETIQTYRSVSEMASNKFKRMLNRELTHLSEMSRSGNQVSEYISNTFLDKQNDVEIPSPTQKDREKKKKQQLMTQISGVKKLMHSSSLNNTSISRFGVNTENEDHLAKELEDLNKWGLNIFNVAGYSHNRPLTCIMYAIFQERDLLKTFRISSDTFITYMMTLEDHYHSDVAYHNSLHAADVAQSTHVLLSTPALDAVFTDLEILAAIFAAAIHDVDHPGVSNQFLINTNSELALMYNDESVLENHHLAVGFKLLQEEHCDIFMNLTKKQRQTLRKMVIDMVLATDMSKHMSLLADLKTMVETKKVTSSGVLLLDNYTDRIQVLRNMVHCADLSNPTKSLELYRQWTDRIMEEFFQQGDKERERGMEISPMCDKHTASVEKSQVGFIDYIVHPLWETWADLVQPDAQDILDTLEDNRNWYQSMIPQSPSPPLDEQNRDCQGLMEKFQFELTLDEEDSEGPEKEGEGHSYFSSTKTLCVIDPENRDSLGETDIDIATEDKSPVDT

For `CCn1nccc1NC1=C(C(N)=O)NNc2c(C)cc(S(=O)(=O)CC)cc21`, the IC50 in data set [1] was 0.316 nM; in the data set on Blood, 10 nM. Moreover, the bioavailability in data set [2] is 41%.
Take `CS(=O)(=O)c1ccc2c(c1)C(Nc1cncc(Cl)c1)=C(C(N)=O)NN2`: the IC50 in data set [1] is 0.794 nM; in the data set with Blood, 31.6 nM. Besides, in data set [2], the bioavailability was 66%. Also, in [3], the solubility was determined as 7 µg/mL (≈ 18.4 µM).
On the same counts, the results for `Cc1cc(S(C)(=O)=O)cc2c1NNC(C(N)=O)=C2Nc1cncc(Cl)c1` are 0.0794 nM, 1.58 nM, 50% and 12 µg/mL (≈ 30.5 µM).
In the case of `CS(=O)(=O)c1cc(F)c2c(c1)C(Nc1cncc(F)c1)=C(C(N)=O)NN2`, the IC50 was 0.631 nM in data set [1] and 158 nM in the data set on Blood.
Turning to `Cc1cc(S(C)(=O)=O)cc2c1NNC(C(N)=O)=C2Nc1cncc(F)c1`, the IC50 in data set [1] is less than 0.501 nM; in the data set on Blood, 5.01 nM. Besides, the bioavailability in data set [2] came out at 34%. The compound also came in with a solubility in data set [3] of 37 µg/mL (≈ 98 µM).
For `Cc1cc(S(C)(=O)=O)cc2c1NNC(C(N)=O)=C2Nc1cccc(C#N)c1`, the bioavailability in data set [4] stood at 64%; in data set [2], 17%. In addition, the Selectivity ratio in data set [5], in data set [6], in data set [7], in [9], in data set [11] and in data set [12] was more than 100 in each case. The results for the concentration for half-maximal inhibition (IC50) (in [1]; in the data set on Blood) were less than 1 nM and 2.51 nM, respectively. Further, the clearance in data set [8] is 1.6 mL/min/kg. Further, the half-life in [10] is 7.2 h. This compound returned a solubility in data set [3] of 1 µg/mL (≈ 2.61 µM).
Turning to `Cc1cc(S(C)(=O)=O)cc2c(Nc3cccc(C#N)c3)c(C(N)=O)cnc12`, the bioavailability in [4] came out at 33%. The clearance in data set [8] is 82 mL/min/kg. This compound had a half-life in [10] of 0.8 h. The compound also showed an IC50 in the data set on Blood of 12.6 nM. The same compound gave a solubility in data set [3] of 1 µg/mL (≈ 2.63 µM).
Take `CC(C)(C)S(=O)(=O)c1ccc2c(c1)C(Nc1cncc(F)c1)=C(C(N)=O)NN2`: the results for the half-inhibitory concentration (IC50) (in data set [1]; with Blood) were 0.501 nM and 12.6 nM, respectively. The same compound came in with a bioavailability in data set [2] of 57%. For the same compound, in data set [3], the concentration in solution (solubility) came to 1 µg/mL (≈ 2.47 µM).
With `Cc1cc(S(C)(=O)=O)cc2c(Nc3cccc(C#N)c3)c(C(N)=O)c(=O)[nH]c12`, the bioavailability in [4] amounted to 52%. Also, the IC50 in data set [1] is 1 nM; in the data set with Blood, 25.1 nM. Moreover, the clearance in data set [8] worked out at 5.9 mL/min/kg. The compound further had a half-life in [10] of 4.2 h.
